Test results from PMC7703390 (Journal of Pharmaceutical and Biomedical Analysis, 2020).

Legend:
[1] = biological target: human serum albumin (HSA) (Homo sapiens, UniProt P02768); assay: Binding of nucleotides to human serum albumin by native ESI-FT-ICR MS
Method in brief: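 Commercial HSA buffer-exchanged five times into 10 mM NH4Ac (pH 6.0) on a 30k membrane filter. Purified HSA (3 μM) mixed with varying nucleotide concentrations in 10 mM NH4Ac and infused at 5 μL∙min−1 in native positive-mode ESI-FT-ICR MS, m/z 1000–5000, 200 scans combined. Free HSA to complex intensity ratios taken from deconvoluted 17+ to 19+ charge states; KD by nonlinear regression.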

[2] = Degradation in liver homogenate on ice and at room temperature; format: in vitro ADME, mouse; details: both on ice and at room temperature; Fig. 4a

human serum albumin (HSA), sequence (P02768 25-609): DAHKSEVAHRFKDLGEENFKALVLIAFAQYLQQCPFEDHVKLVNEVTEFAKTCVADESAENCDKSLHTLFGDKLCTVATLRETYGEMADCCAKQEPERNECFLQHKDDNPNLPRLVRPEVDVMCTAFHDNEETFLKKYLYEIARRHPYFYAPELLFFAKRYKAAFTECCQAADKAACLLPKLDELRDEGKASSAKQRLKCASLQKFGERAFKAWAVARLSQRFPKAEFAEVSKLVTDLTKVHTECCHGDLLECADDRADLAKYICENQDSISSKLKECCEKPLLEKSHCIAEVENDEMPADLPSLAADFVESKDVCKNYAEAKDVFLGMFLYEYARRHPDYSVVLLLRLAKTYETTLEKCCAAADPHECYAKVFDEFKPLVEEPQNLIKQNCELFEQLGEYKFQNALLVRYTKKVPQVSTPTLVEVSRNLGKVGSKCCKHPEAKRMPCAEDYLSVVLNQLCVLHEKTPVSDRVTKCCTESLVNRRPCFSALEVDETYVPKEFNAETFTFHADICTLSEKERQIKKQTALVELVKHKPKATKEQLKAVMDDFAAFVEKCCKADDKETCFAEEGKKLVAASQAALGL

Row | Kd [1] [µM] | degradation in bio-sample without stabilizer [2] | SMILES
1 | 6.79 ± 0.333 | – | O=c1ccn([C@@H]2O[C@H](COP(=O)(O)OP(=O)(O)OP(=O)(O)O)[C@@H](O)[C@H]2O)c(=O)[nH]1 [UTP, uridine triphosphate]
2 | 0.471 ± 0.0238 | – | Nc1ncnc2c1ncn2[C@@H]1O[C@H](COP(=O)(O)OP(=O)(O)OP(=O)(O)O)[C@@H](O)[C@H]1O [ATP, Adenosine triphosphate]
3 | – | almost completely degraded in 5 min | CCC(CC)COC(=O)[C@H](C)N[P@](=O)(OC[C@H]1O[C@@](C#N)(c2ccc3c(N)ncnn23)[C@H](O)[C@@H]1O)Oc1ccccc1 [RDV, Remdesivir]
